This is an account of results in ChEMBL document CHEMBL1765049, “Inhibitory properties of 2-substituent-1H-benzimidazole-4-carboxamide derivatives against enteroviruses” (Bioorg Med Chem, 2011).

For one series, the system named is Coxsackievirus B3. The experiment in a line: Antiviral activity against Coxsackievirus B3 infected in african green monkey Vero cells assessed as inhibition of viral growth after 24 hrs by Reed-Muench method. In kind it is functional, organism-based. The following applies: Enterovirus B. The essentials: (§1)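 Vero cells were seeded and after 24 h exposed to virus for 2 h. Compounds were then added after being dissolved in DMSO and diluted in culture medium. Cell-control and virus-control wells were run alongside. Cytopathic effect was scored once the virus wells exceeded grade 4. The 50% inhibitory concentration of virus growth was calculated by the Reed–Muench method.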

A short description of series [1]: (§2) Cytotoxicity against african green monkey Vero cells. Type of series: cell-based. The following applies: chlorocebus sabaeus, Vero cells; read-out: TC50 (the source's name). The essentials:
(§3)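 TC50 is the compound concentration killing 50% of Vero cells (inhibiting cell growth by 50%). Compounds were dissolved in DMSO and diluted in medium, then added to seeded Vero cells. Cell wells were examined when cytopathic effect in virus-infected control wells exceeded grade 4.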

Series [2] can be described thus: Selectivity index, ratio of TC50 for african green monkey Vero cells to IC50 for Coxsackievirus B3. In kind it is toxicity, cell-based. As to conditions: read-out: Selectivity Index; call rule not given here. The essentials: (§4)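 Selectivity index is calculated as TC50 in Vero cells divided by the antiviral IC50 against the named enterovirus. Both values come from the same Vero cytopathic-effect assay, with compounds dissolved in DMSO and diluted in medium.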

Series [3] is described as follows: Selectivity index, ratio of TC50 for african green monkey Vero cells to IC50 for Human enterovirus 71. The following applies: read-out: Selectivity Index. Type of series: toxicity, cell-based. The essentials:
as §4

In series [4] the test system is Enterovirus A71. The experiment in a line: Antiviral activity against Human enterovirus 71 infected in african green monkey Vero cells assessed as inhibition of viral growth after 48 hrs by Reed-Muench method. In kind it is functional, organism-based. As to conditions: Enterovirus A. The essentials: as §1
The next series concerns Coxsackievirus B6. The experiment in a line: Antiviral activity against Coxsackievirus B6 infected in african green monkey Vero cells assessed as inhibition of viral growth after 24 hrs by Reed-Muench method. Type of series: functional, organism-based. The following applies: Enterovirus B. The gist of the method:
as §1

A further series deals with Coxsackievirus A16. The experiment in a line: Antiviral activity against Coxsackievirus A16 infected in african green monkey Vero cells assessed as inhibition of viral growth after 24 hrs by Reed-Muench method. In kind it is functional, cell-based. The essentials: as §1
Series [5] deals with Enterovirus A71. Put plainly: Antiviral activity against Human enterovirus 71 infected in african green monkey Vero cells assessed as inhibition of viral growth after 24 hrs by Reed-Muench method. In kind it is functional, organism-based. The following applies: Enterovirus A. The gist of the method:
as §1

A short description of series [6]: Selectivity index, ratio of TC50 for african green monkey Vero cells to IC50 for Coxsackievirus B6. Type of series: toxicity, cell-based. As to conditions: read-out: Selectivity Index. The gist of the method: as §4
The nature of series [7]: Selectivity index, ratio of TC50 for african green monkey Vero cells to IC50 for Coxsackievirus A16. In kind it is toxicity, cell-based. As to conditions: read-out: Selectivity Index. The gist of the method:
as §4

The next series concerns Vero. Described as §2. Type of series: cell-based. The following applies: chlorocebus sabaeus, vero. The gist of the method:
as §3

Setting [8] is: Enterovirus A, Vero, 24 h, read-out: IC50.

Consider `O=C(N[C@H](CO)[C@H](O)c1ccc([N+](=O)[O-])cc1)c1cccc2[nH]c(-c3ccccn3)nc12`, for which the IC50 with Coxsackievirus B3 and in the series on Enterovirus A71 [4] was 4.06 µM throughout. Besides, the CC50 in [1] amounted to 1330 µM. Moreover, the selectivity ratio in series [2] and in series [3] was 328 throughout.
Consider `COc1ccc(-c2nc3c(C(=O)Nc4cnc(Cl)cn4)cccc3[nH]2)cc1OC`, for which the IC50 – broadly, the concentration at which inhibition is half-maximal – in the series with Coxsackievirus B3 came to 18.4 µM; with Coxsackievirus B6, 18.1 µM; in the series with Coxsackievirus A16 (setting [8]), 18.1 µM; in the series on Enterovirus A71 [5], 18.1 µM. For the same molecule, the CC50 in series [1] stood at 78.3 µM. Besides, the selectivity ratio in series [2], in [6], in series [7] and in [3] was 4.3 each time.
Regarding `COc1ccc(-c2nc3c(C(=O)N[C@H](CO)[C@H](O)c4ccc([N+](=O)[O-])cc4)cccc3[nH]2)c(OC)c1OC`, the IC50 with Coxsackievirus B3 is 4.73 µM; with Coxsackievirus B6 it was 4.73 µM; with Coxsackievirus A16 (setting [8]), 4.73 µM; in the series on Enterovirus A71 [5], 3.68 µM. Further, the CC50 in [1] came to 9.85 µM. In addition, the selectivity ratio in series [2] stood at 2; in [6] it was 2.1; in series [7] it was 2.1; in series [3] it was 2.7.
In the case of `COc1ccc(-c2nc3c(C(=O)NCCCO)cccc3[nH]2)c(OC)c1OC`, the IC50 in the series with Coxsackievirus B3 was 19.5 µM; with Coxsackievirus B6, 19.2 µM; with Coxsackievirus A16 (setting [8]), 19.2 µM; in the series on Enterovirus A71 [5] it was 14.9 µM. The CC50 in [1] came out at 40 µM. The selectivity ratio in series [2] is 2.1; in series [6] it was 2.7; in series [7], 2.1; in series [3] it was 2.7.
With `CCC(CC)NC(=O)c1cccc2[nH]c(-c3ccc(OC)c(OC)c3OC)nc12`, the IC50 in the series on Coxsackievirus B3, in the series on Coxsackievirus B6, in the series with Coxsackievirus A16 (setting [8]) and in the series on Enterovirus A71 [5] was 18.7 µM in each case. The CC50 in series [1] worked out at 32.3 µM. Moreover, the selectivity ratio is 1.7 in [2], 1.7 in [6], 1.7 in series [7] and 1.73 in [3].
Take `COc1ccc(-c2nc3c(C(=O)Nc4cnc(Cl)cn4)cccc3[nH]2)c(OC)c1OC`: the IC50 in the series on Coxsackievirus B3 turned out to be 17.4 µM; in the series on Coxsackievirus B6, 16.9 µM; in the series on Coxsackievirus A16 (setting [8]), 16.9 µM; in the series with Enterovirus A71 [5], 16.9 µM. The CC50 in series [1] was 65.2 µM. Moreover, the selectivity ratio in series [2] stood at 3.8; in series [6] it was 3.9; in series [7], 3.9; in series [3], 3.9.
With `COc1ccc(-c2nc3c(C(=O)Nc4nc5ccccc5[nH]4)cccc3[nH]2)c(OC)c1OC`, the IC50 stood at 16.9 µM in the series on Coxsackievirus B3, 16.7 µM in the series with Coxsackievirus B6, 16.7 µM in the series with Coxsackievirus A16 (setting [8]) and 16.7 µM in the series with Enterovirus A71 [5]. The CC50 in [1] was 29 µM. Further, the selectivity ratio in [2], in [6], in series [7] and in series [3] was 1.7 in each case.
Turning to `COc1ccc(-c2nc3c(C(=O)Nc4ncc[nH]4)cccc3[nH]2)cc1OC`, in the series on Coxsackievirus A16 (vero), the IC50 entry is “Not Active”. In addition, the TC50 result in the series on Vero is listed as “Not Active”.
